Source: PubChem BioAssay
Beta apoptosis: beta cell apoptosis inhibition | AID 435005 | protection from apoptosis, % (test concentration not listed) | INS-1E cytokine-induced death, ATP luminescence, 48 h; percent of positive-control rescue, neutral wells zero | actives 0.8% (n = 300,000);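 active means Every replicate reaches about 75%, or at least half do and their mean reaches it too, limit read from the data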;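 further: 0% = cytokine-treated negative control wells and 100% = positive control rescue; higher means more ATP so stronger rescue from cytokine killing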
CSC inhib: blocks cancer stem cells. cancer stem cell-like cells viability, luminescence. inhibition, % at 7.5 µM. actives 1.1% (n = 300,000). AID 2717; in the data active means inhibition above about 75%; tested in HMLE shEcad cells
T cruzi repl: T. cruzi replication inhibition; T. cruzi beta-gal in NIH3T3, luminescence, 90 h; inhibition, % (no concentration beside the values); actives 1.4% (n = 300,000);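 active means mean inhibition across valid replicates above about 55%, limit read from the data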;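 further: signal also drops with host cell toxicity which is not excluded here; 0% = plate median of DMSO wells and 100% = zero luminescence signal; higher percent means less beta-gal luminescence so fewer parasites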
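assay system = mouse NIH/3T3 fibroblasts infected with β-gal-expressing T. cruzi Tulahuen C4 | input = 5,000 NIH/3T3 host cells per well | buffer or medium = DMEM plus 2% FBS | timing = 3 h host attachment, then at least 90 h co-culture | measured by = GalScreen luminescence, 60 min | evaluation = luminescence reflecting intracellular parasite burden, expressed as percent inhibition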
CHOP inhibitor: inhibitors of CHOP induction in ER stress response | CHO-K1 CHOP-promoter luciferase, tunicamycin-induced, 15-18 h | inhibition, % at 10 µM | actives 3.8% (n = 220,000) | AID 2732;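 active means compounds that reduced the stress-induced luciferase reporter signal by more than about 70% of percent inhibition, limit read from the data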;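 further: 0% = tunicamycin plus vehicle and 100% = wells without tunicamycin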
PREPL inhibitor: inhibits the human prolyl oligopeptidase-like enzyme; AID 2751; inhibition, % at 5.96 µM; Q4J6C6; recombinant PREPL, fluorescence polarization activity-based probe; actives 0.68% (n = 320,000); in the data active means inhibition above about 43%;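 further: 0% = enzyme with DMSO and 100% = wells lacking enzyme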
Target sequence (Q4J6C6 whole entry, looked up): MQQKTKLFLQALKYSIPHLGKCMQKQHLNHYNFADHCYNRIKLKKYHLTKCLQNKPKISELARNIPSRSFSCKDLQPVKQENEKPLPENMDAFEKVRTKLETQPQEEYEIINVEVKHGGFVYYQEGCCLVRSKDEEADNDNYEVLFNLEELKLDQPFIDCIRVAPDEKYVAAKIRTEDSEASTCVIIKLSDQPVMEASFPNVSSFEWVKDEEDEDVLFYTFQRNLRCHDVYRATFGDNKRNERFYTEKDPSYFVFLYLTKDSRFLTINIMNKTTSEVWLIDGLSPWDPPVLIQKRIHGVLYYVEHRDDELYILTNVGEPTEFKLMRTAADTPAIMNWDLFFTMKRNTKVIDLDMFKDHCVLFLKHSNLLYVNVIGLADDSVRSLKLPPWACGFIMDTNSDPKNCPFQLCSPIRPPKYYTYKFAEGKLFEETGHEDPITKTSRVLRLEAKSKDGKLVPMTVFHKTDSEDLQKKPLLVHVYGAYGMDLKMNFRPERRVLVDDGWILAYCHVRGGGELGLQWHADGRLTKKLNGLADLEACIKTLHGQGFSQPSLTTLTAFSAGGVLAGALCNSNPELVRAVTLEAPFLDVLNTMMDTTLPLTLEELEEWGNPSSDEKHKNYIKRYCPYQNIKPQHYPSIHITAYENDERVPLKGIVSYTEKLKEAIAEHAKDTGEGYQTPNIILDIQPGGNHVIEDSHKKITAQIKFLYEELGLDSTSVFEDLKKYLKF
GRIN3A LBD mod: modulates the human NR3A ligand-binding domain. actives 2.5% (n = 340,000). NR3A LBD differential scanning fluorimetry, Tm shift; 0% = protein alone, 100% = glycine-bound protein. AID 1259313. Tm shift relative to glycine control, % at 25 µM;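 active means melting temperature shift of at least 10% of the positive control shift, at one fixed dose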
CHOP confirm: confirmation of CHOP induction inhibitors | shares compounds with CHOP inhibitor | CHO-CHOP promoter luciferase reporter, tunicamycin-induced, luminescence | inhibition, % at 10 µM | actives 45% (n = 2,100);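 active means mean of three repeat readings of reporter signal inhibition above a set limit, cut at about 70% in these data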;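 further: 0% = tunicamycin plus vehicle and 100% = wells lacking tunicamycin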
Numbers without * were called inactive; · = no result shown. Compounds with a hit are over-represented: about 6.7% of the library has one in this group of screens.

SMILES	Beta apoptosis	CSC inhib	T cruzi repl	CHOP inhibitor	PREPL inhibitor	GRIN3A LBD mod	CHOP confirm
O=C1C=CC(O)(c2cc(=O)c3c(O)cc(O)cc3o2)C=C1	111*	16	-39	108*	-2	-15	122*
CC(C(=O)c1ccc(-c2ccccc2)cc1)[n+]1ccccc1 (centres undefined)	22	15	-1	-23	15	-3	·
COc1cc(-c2nc3cnccn3c2Nc2ccc(C(C)C)cc2)ccc1O	·	·	40	110*	12	-20	28
C[N+](C)(CCOc1ccccc1)Cc1ccccc1 (tested in a mixture with another compound)	-7	-7	0	·	-18	-6	·
CCc1nc(N=Nc2c(O)[nH]c3ccccc23)c2c3c(sc2n1)CCC3	5	13	-7	101*	7	-1	35
CN(C)c1ccc(-c2nc3ccccn3c2/N=C/c2ccc(Br)cc2)cc1	-1	2	22	98*	4	24*	75*
COc1ccc(S(N)(=O)=O)cc1C(=O)OCC(=O)N1CCCC(C)C1 (centres undefined)	1	-21	·	·	8	2	·
Cc1cc(-c2ccc(S(=O)(=O)N(C)Cc3ccccc3)cc2)on1	0	19	14	·	9	-2	·
Cc1ccc(Sc2nc(-c3ccccc3)nnc2C(F)(F)F)cc1	-8	·	29	107*	-4	4	-50
Cc1ccc(S(=O)(=O)Nc2cccc(S(=O)(=O)Nc3ccccc3C(=O)O)c2)c(C)c1	4	-6	·	·	12	-4	·
CCc1nc2ccccc2n1CCc1ccccc1	-4	1	-15	-16	-6	-2	·
CCCN1C=CC(=C2C(=O)c3ccccc3C2=O)C=C1	63	55	-3	103*	10	1	126*
COc1ccc(C(=O)Nc2ccc3oc(-c4cccc(Cl)c4)cc(=O)c3c2O)cc1	46	32	23	26	-15	-8	·
CCN=C1S/C(=C\c2cc(OCC)c(O)cc2Br)C(=O)N1CC	3	64	-2	108*	3	5	37
CCCCCCNC(=O)CC(c1ccccc1)c1cc(Br)ccc1O (centres undefined)	5	·	10	101*	1	12*	112*
CCC(C)(C)NC(=O)C(c1cccn1C)N(C(=O)Cn1nnc2ccccc21)c1ccc(F)cc1 (centres undefined)	5	-3	27	96*	13	1	79*
C=CCC(Nc1ccccc1)C12C=CC(O1)C(C(=O)OC)=C2C(=O)OC (centres undefined)	-9	64	-1	112*	12	2	42
Cc1ccccc1N1CCN(c2ccccc2NC(=O)/C=C\C(=O)O)CC1	·	·	·	·	·	-2	·
Cc1c(Cl)cn2c(=O)cc(CN3CCN(c4ccc(F)cc4)CC3)nc2c1Cl	1	9	10	7	8	·	·
CCCc1ccc(S(=O)(=O)NCc2nnc(SC)n2C)cc1	-2	-1	6	·	14	0	·
CCOC(=O)/C=c1/s/c(=C/c2ccccc2OC)c(=O)n1CC(=O)N1CCOCC1	·	·	·	·	·	-2	·
COc1ccccc1NS(=O)(=O)c1cccc(C(=O)OCC(=O)NC2CC2)c1	-1	·	-14	·	-8	0	·
O=c1c2c(-c3ccccc3)csc2nc2c3ccccc3c(NCCN3CCOCC3)nn12	·	·	38	106*	·	-15	-24
O=[N+]([O-])c1ccc(O)c(C=NNc2ccc(S(=O)(=O)O)cc2)c1	·	·	·	·	·	-14	·
CC(=O)Nc1ccc2nc(NC(=O)COc3ccc(C)cc3)sc2c1	-2	0	-19	-23	5	-1	·
SMILES	Beta apoptosis	CSC inhib	T cruzi repl	CHOP inhibitor	PREPL inhibitor	GRIN3A LBD mod	CHOP confirm
CCc1cc(=O)oc2cc3occ(-c4ccc(OC)c(F)c4)c3cc12	23	72	-3	-5	-7	-2	·
COc1ccc(NC(C)C(=O)Nc2cccc(S(=O)(=O)N3CCOCC3)c2)cc1OC (centres undefined)	-3	4	·	·	20	-1	·
Cc1ccc(-c2n[nH]c(=S)n2/N=C/c2c(C)nn(-c3ccccc3)c2C)cc1	14	-8	7	109*	0	-24	37
Cc1ccc(-n2[nH]c(C)c(C=Nc3ccc4[nH]c(=O)[nH]c4c3)c2=O)cc1	28	·	3	103*	32	-17	-4
COc1ccc(/C=N/NC(=O)c2c(Br)cnn2C)c2ccccc12	·	-8	1	·	-7	-10	·
COc1nc(NCCc2ccc(OC)c(OC)c2)nc(OC)n1	-3	-6	-4	1	0	5	·
CCNC(=O)NC(=O)C(C)OC(=O)c1oc2ccccc2c1CSC1CCCCC1 (centres undefined)	4	18	25	99*	16	0	-2
Cc1ccc(NC(=O)C(=O)NCCCN2CC(C(=O)O)CC2=O)cc1 (centres undefined)	-2	-7	-1	·	8	2	·
CCC(C)NCCCOc1cc(Cl)ccc1Cl (centres undefined)	-4	19	3	52	-5	-2	·
Cc1cc2ncn(-c3ncnc4sc5c(c34)CCC(C)C5)c2cc1C (centres undefined)	-3	2	-12	97*	13	0	14
O=C(NC(Nc1nc2ccc([N+](=O)[O-])cc2s1)(C(F)(F)F)C(F)(F)F)c1ccccc1Cl	109*	98*	55*	97*	8	13*	125*
Cc1ccc(C2(c3ccc(C)cc3)CC2C(=O)Nc2ccc([N+](=O)[O-])cc2O)cc1 (centres undefined)	125*	174*	55*	107*	43	1	78*
CC(C)Cn1c(=O)c2ccccc2n2c(SCC(=O)N3c4ccccc4CC3C)nnc12 (centres undefined)	25	2	3	98*	10	20*	85*
CC(=O)n1cc(CO)c2ccccc21	·	-6	-12	·	3	1	·
CCN1C/C(=C/c2cccs2)c2nc3ccccc3c(C(=O)O)c2C1	-8	-4	-7	-9	17	-2	·
COc1ccc2nc(NC(=O)C3CCCN(S(=O)(=O)c4cccs4)C3)sc2c1 (centres undefined)	12	·	34	96*	-17	-5	51
Cn1c(-c2ccccc2)c(C(=O)CCl)c2ccccc21	·	·	71*	108*	·	2	46
Cc1cc(C)cc(N2C(=O)CC(Sc3nnnn3-c3ccccc3)C2=O)c1 (centres undefined)	-27	·	3	102*	2	1	63
